Screen size: about 300,000 compounds; about 4,400 (1.5%) were called active. This is one part of a sample in which actives are shown more often than they occur. Unmarked numbers belong to inactive results.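 The calls were made as follows: active = mean inhibition across valid replicates above about 55% (limit read from the data); inconclusive = mean below that limit but half or more replicates reach it; inactive = mean below it, under half of replicates reach it.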

The assay can be described thus: inhibitors of intracellular T. cruzi growth, primary screen, luminescence, NIH3T3 host cells (AID 1885).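 Also: signal also drops with host cell toxicity which is not excluded here; 0% = plate median of DMSO wells and 100% = zero luminescence signal; higher percent means less beta-gal luminescence so fewer parasites.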 The conditions noted are these: T. cruzi beta-gal in NIH3T3, luminescence, 90 h; hits give high values; concentration not given here. A digest of the protocol:
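System: mouse NIH/3T3 fibroblasts infected with β-gal-expressing T. cruzi Tulahuen C4 / Input: NIH/3T3 cells, 5,000 per well / Buffer or medium: Low-serum DMEM with 2% FBS / Probe or stimulus: 5000 reporter trypomastigotes per well / Schedule: ≥90 h infection period, 3 h prior cell attachment / Measured by: GalScreen luminescence, 60 min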
What is called inhibition is the relative decrease from the control value, in per cent. For `O=C1CN(C(=O)c2cc(F)cc(F)c2)c2ccccc2N1`, the inhibition was -7.57%. In the case of `CCOc1ccc(NC(=O)CN(C)C(=O)c2c(C)noc2C)cc1OCC` it was 0.476%.

Consider `COc1ccc(C(=O)Cc2cnn(-c3ccccc3)c2)c(O)c1`, for which the inhibition was 33.1%. With `O=C(Nc1cccc(-c2nc3ncccc3o2)c1)c1ccco1` the figure was 69.4% (active); with `COc1ccc(-n2nnnc2CNC(=O)c2ccc3ccccc3c2)cc1`, -2.55%; with `O=C(NCCCN1CCOCC1)c1ccc([N+](=O)[O-])cc1[N+](=O)[O-]`, 64.7% (active). On to `COc1cc(C(=O)Nc2oc(-c3ccccc3)c(-c3ccccc3)c2C#N)cc(OC)c1OC`, for which the inhibition was 12.7%.

Turning to `COC(=O)c1cc(NC(=O)c2nn(C)c(=O)c3ccccc23)cc(C(=O)OC)c1`, the inhibition is -14.3%. As to `COCCn1cnc2c1c(=O)n(Cc1ccc(Br)cc1)c(=O)n2Cc1ccccc1`, the inhibition is 19.6%. As for `COc1ccc(NS(=O)(=O)c2ccc(N3CCN(CCO)CC3)c([N+](=O)[O-])c2)cc1`, the inhibition is -24.8%. In the case of `CC1CCN(C(=O)c2cccc(S(=O)(=O)N3CCCc4ccccc43)c2)CC1`, the inhibition is 12.1%. With `CCCCN(C(=O)c1ccc(C)o1)c1c(N)n(CCCC)c(=O)[nH]c1=O`, the inhibition was -0.399%. With `Cc1nc(/N=C(\N)NC(=O)NC2CCCCC2)nc2ccccc12` the figure was 10.4%; with `CCCNC(=O)c1c(Cl)cnn1-c1ccc(C)cc1`, -28%. Consider `Cc1ccc(S(=O)(=O)NCCN2CCOCC2)cc1C`, for which the inhibition is 1.47%. Consider `O=C(Nc1ccc2ccccc2c1)Nc1ccc2snnc2c1`, for which the inhibition is 57.6% (active). As to `FC(F)(F)c1cccc(-c2nc(COc3ccc(Cl)cc3Cl)no2)c1`, the inhibition is 1.05%. Regarding `Fc1ccc(CNCc2ccc(Br)cc2)cc1`, the inhibition was -7.54%. In the case of `CCCOc1ccc(C(=O)NCCc2ccccc2)cc1` it was 9.57%; in that of `O=C(CSc1nnnn1-c1ccc(O)cc1)N1N=C(c2ccc3ccccc3c2)CC1c1ccccc1` (configuration not stated), 71.2% (active); in that of `COc1ccc(C(CNC(=O)c2ccc(S(=O)(=O)Nc3ccccc3C)cc2)N2CCOCC2)cc1` (configuration not stated), -0.159%. With `c1ccc(NCc2cccc3ccccc23)nc1` the figure was 1.93%; with `O=C(NC(=S)Nc1ccccc1C(=O)O)c1ccc(-c2ccc(Br)cc2)o1`, 61.6% (active). With `CC(C(=O)NCC1CCCCC1)N(C)Cc1cccc(Cl)c1` (configuration not stated), the inhibition is 10.6%. In the case of `COc1ccc(CCNC(=O)COC(=O)/C=C/c2cccs2)cc1OC` it was -3.17%; in that of `CC(C)c1ccccc1OCC(O)CN(CC(O)COc1cccc2ccccc12)C(C)C` (configuration not stated), 57.2% (active); in that of `COc1ccc(CNc2cc(C)cc(C)c2)cc1OC`, -0.404%. For `CCCCn1c(N)c(N(Cc2ccccc2OC)C(=O)COc2cc(C)ccc2Cl)c(=O)[nH]c1=O`, the inhibition is 6.73%. On to `CCOC(=O)c1sc(=NC(=O)c2ccc(Br)cc2)n(C)c1C`, for which the inhibition was -5.34%. With `CCC(=C/c1sc2ccc3ccccc3c2[n+]1C)/C=C1\Sc2ccc3ccccc3c2N1C` the figure was 65.5% (active); with `CCC(CC)c1nnc(NC(=O)C2=COCCO2)s1`, -5.48%. `O=C(COc1ccc(Cl)cc1)NCCS(=O)(=O)N1CCN(c2ccc(F)cc2)CC1`: the inhibition was 11.2%.

As for `Clc1ccc(-c2cc(-c3ccccn3)on2)c(Cl)c1`, the inhibition is 14.9%.

On to `COc1ccc(CCNC(=O)CS(=O)(=O)Cc2nc(-c3ccc(C)cc3)oc2C)cc1OC`, for which the inhibition is 5.37%.

Regarding `Cc1ccc(N(CCC(=O)O)S(=O)(=O)c2cccc(C(F)(F)F)c2)cc1`, the inhibition was -18.4%. Take `COC(=O)C1[C@H]2SC(C)(C)C(C(=O)OC)N2C(=O)N1Cc1nc2ccccc2s1` (some centres not stated): the inhibition was -4.35%. On to `CC(=O)N1CCN(CC(C)(C)NS(=O)(=O)c2ccc(C)cc2)CC1`, for which the inhibition was 11.8%.

With `CCCCCCCCCCOC(=O)Cn1c(COc2cccc(OC)c2)[n+](C)c2ccccc21`, the inhibition is 65.1% (active). With `O=S(=O)(Nc1ccc(O)c2ccccc12)c1ccc(OC(F)(F)F)cc1` the figure was 8.4%; with `COc1ccc(NC(=S)NCC2CCN(c3ccc(OC)cc3)C2)cc1` (configuration not stated), 6.37%. In the case of `COc1ccccc1C(=O)Nc1ccc(Nc2ccccc2)cc1` it was -9%. In the case of `CCCCN(C)CCCNC(=O)c1cc(-c2cccs2)nc2ccccc12` it was 63.8% (active). As to `Cc1cccc([C@@H]2[C@@H]3C(=O)N(Cc4ccccc4)C(=O)[C@@H]3[C@]3(Cc4ccc(Cl)cc4)C(=O)N(c4cccc(Cl)c4)C(=O)N23)c1`, the inhibition is -3.42%. Consider `Clc1ccc(Nc2nc(-c3cccs3)cs2)nc1`, for which the inhibition is 42.7%.

As to `N#CCCN(C(=O)COC(=O)c1ccc(S(=O)(=O)N2CCCCCC2)cc1)c1ccccc1`, the inhibition was -2.09%.

For `N#Cc1cc([N+](=O)[O-])ccc1Oc1cccc(/C=N/NC(=O)c2ccc(Cl)cc2)c1`, the inhibition was 74.5% (active).

For the molecule `Oc1ccc(/C=N/NC2=NCCCCC2)c(O)c1`, the inhibition was -40.4%. With `Cc1c(Cl)cccc1NC(=S)N(Cc1ccccc1)Cc1cccnc1` the figure was 18.3%. In the case of `CSc1nccc(NC(=O)c2ccc(C(C)(C)C)cc2)n1` it was -6.33%. In the case of `Cc1cc(C)c(S(=O)(=O)N2CCCC2CNC(=O)c2ccc3c(c2)OCO3)c(C)c1` (configuration not stated) it was -2.11%. In the case of `COc1ccc(NC(=O)CSc2nc(NS(=O)(=O)c3ccc(C)cc3)cc(=O)[nH]2)cc1`, the inhibition is 7.86%. With `COc1ccc(-c2noc(COc3ccc(Cl)c(C)c3)n2)cc1` the figure was -9.09%; with `CC1(C)S[C@@H]2[C@H](N=CN3CCCCCC3)C(=O)N2[C@H]1C(=O)O`, 4.45%; with `CC(C)(C)NC(=O)CN1CCC(NC(=O)C23CC4CC(CC(C4)C2)C3)CC1`, 26.6%. For `O=C(CN1CCN(S(=O)(=O)c2ccc(F)cc2)CC1)Nc1ccccc1F`, the inhibition is 4.08%.

On to `Cc1ccc(C2CC(c3cccc(Br)c3)n3nc(N)nc3N2)cc1` (configuration not stated), for which the inhibition is 14.7%. With `Cc1ccc(C(=O)NCC(=O)OCc2nnc(-c3ccccc3)o2)cc1`, the inhibition is 0.567%.

For the origin of these results see PubChem BioAssay AID1885 (Broad Institute, 2009).
